Results on 7 molecules are retold here after PMC10718585 (RSC Medicinal Chemistry, 2023).

The structures appear in SMILES notation.

The subject of test [1] is U87, T98 and bEnd.3 cells. The test can be described thus: PrestoBlue cell viability screen, cell line not given. The following applies: BEND3, 120 h. Format: cell-based. An outline of the steps:
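bEnd.3 cells, grown in DMEM with 10% FBS and 2 mM L-glutamine, seeded at 1 × 10^4 per well. After 48 h at 37 °C/5% CO2 the medium was replaced and 20× compound dilutions in DMEM added (3–30 μM 3-point or 0.03–30 μM semi-log 7-point). DMSO 0.1% v/v served as untreated control. After 5 d, PrestoBlue was added for 60–90 min (ex 540/em 590 nm). EC50 came from a four-parameter logistic fit, minimum constrained to zero, normalised to untreated cells.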

A further test deals with T98 cells. The test can be described thus: PrestoBlue dose–response cell viability assay, 5 d. Format: cell-based, human. The note with it: T98 versus U87 and bEnd.3, 3-point screen.
The target in another test is LCK (Homo sapiens, UniProt P06239). The test can be described thus: Z′-LYTE kinase inhibition. Format: biochemical. The following applies: 3-point dose–response (0.1, 1, 10 μM), ATP Km app. The essentials: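 Z′-LYTE FRET assay: a peptide substrate tagged with a FRET pair, with protease cleavage distinguishing phospho from non-phospho peptide, read ratiometrically. Wild-type kinase was tested at 0.1, 1 and 10 μM in duplicate, with 1% DMSO and ATP at apparent Km. 100% inhibition was set without ATP; 0% used a synthetically phosphorylated substrate peptide. IC50 came from the dose-response curve.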
LCK, sequence (P06239 whole entry): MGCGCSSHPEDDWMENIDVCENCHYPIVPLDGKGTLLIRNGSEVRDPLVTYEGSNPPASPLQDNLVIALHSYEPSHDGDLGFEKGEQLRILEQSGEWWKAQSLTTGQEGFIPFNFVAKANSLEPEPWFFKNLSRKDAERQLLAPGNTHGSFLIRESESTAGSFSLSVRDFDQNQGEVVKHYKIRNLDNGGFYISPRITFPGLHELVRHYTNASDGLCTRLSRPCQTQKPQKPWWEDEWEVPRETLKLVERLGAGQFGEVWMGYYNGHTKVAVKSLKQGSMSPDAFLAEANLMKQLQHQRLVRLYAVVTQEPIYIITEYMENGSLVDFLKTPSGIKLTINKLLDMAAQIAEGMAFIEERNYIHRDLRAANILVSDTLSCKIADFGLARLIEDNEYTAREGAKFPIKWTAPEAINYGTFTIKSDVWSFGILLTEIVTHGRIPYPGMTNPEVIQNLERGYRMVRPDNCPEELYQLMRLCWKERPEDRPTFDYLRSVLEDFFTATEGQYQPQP

A further test deals with U87 cells. The test can be described thus: PrestoBlue dose–response cell viability assay, 5 d. Format: cell-based, human. The note with it: U87, 3-point screen.

In turn, `CC1CCN(CC#Cc2nn(CC3CCCC3)c3ncnc(N)c23)CC1` [A3] had an EC50 in test [1] of less than 30000 nM. As for `CNc1ncc2c(C#CCN3CCC(NC(C)=O)CC3)nn(CC3CCCC3)c2n1` [B16], in the test on T98 cells, the antiproliferative selectivity profile result is on record as “selective antiproliferative profile against the T98 cell line”. Still for that read-out and setting: as for `CNc1ncc2c(C#CCN3CCCCCC3)nn(CC3CCCC3)c2n1` [B21], the entry is “selective antiproliferative profile against the T98 cell line”; as for `CCOC(=O)C1CCN(CC#Cc2nn(CC3CCCC3)c3nc(NC)ncc23)CC1` [B22], “selective antiproliferative profile against the T98 cell line”; as for `CCOC(=O)N1CCN(CC#Cc2nn(CC3CCCC3)c3nc(NC)ncc23)CC1` [B23], “selective antiproliferative profile against the T98 cell line”. The molecule `CN(C)C1CCN(CC#Cc2nn(C3CCCC3)c3nc(NCc4ccccc4)ncc23)C1` (stereo not shown) [B58, N-Benzyl-1-cyclopentyl-3-(3-(3-(dimethylamino)pyrrolidine-1-yl)prop-1-yn-1-yl)-1H-pyrazolo[3,4-d]pyrimidin-6-amine] returned an IC50 on LCK of 2270 nM. On to `Cn1nnc2c(C(N)=O)ncn2c1=O` [TMZ, temozolomide], for which, in the test on U87 cells, the antiproliferative activity entry was “some level of antiproliferative activity”.
